Active and inactive are the calls of the source. The calls are words filed in the database; no cut-off is given here. Where only a bound is given, the exact number is not on record here.

Series [1] is described as follows: Induction of Coenzyme A regeneration in human IMR-32 PANK2 knockdown cells at 50 uM for 24 hrs by HPLC analysis relative to control. It is filed as functional. Put shortly:
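PANK2-knockout neuroblastoma cells were grown in MEM with 10% FBS and 1 µg/mL puromycin and seeded at 0.2×10⁶ cells/well. After 72 h, they were dosed at 50 µM in DMSO (final 0.1%) at 37 °C. Washed, frozen pellets were reconstituted in ammonium acetate (pH 5.1) with internal standard, and free CoA was measured by LC-MS/MS. Intracellular volume was taken as 2 µL/10⁶ cells; results are fold over vehicle-treated cells.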

A short description of series [2]: Stability of compound in human hepatocytes assessed as half life. The series is classed as ADME, cell-based, Hepatocyte.
Series [3] can be described thus: Stability of compound in human whole blood assessed as half life. It is filed as ADME, tissue-based.
Series [4] can be described thus: Apparent permeability in porcine brain endothelial cells. The series is classed as ADME, cell-based, Sus scrofa, Endothelial cell. Particulars: pig.
For series [5], the system named is IMR-32. Description: Decrease in lipid droplet content in human IMR-32 PANK2 knockdown cells at 10 uM for 48 hrs by Nile red staining based inverted microscopic analysis. It is filed as functional. In a few lines: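 PANK2-knockout neuroblastoma cells were treated for 48 h, then fixed and stained with 100 ng/mL Nile Red. Cells were imaged on an inverted microscope at 60×, and lipid droplet content was quantified by plate fluorimetry. Data are mean ± sd of two biological replicates, each in duplicate; two-tailed paired Student's t-test.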

The test system of series [6] is IMR-32. Kind of series: Increase in tubulin acetylation in human IMR-32 PANK2 knockdown cells at 50 uM for 48 hrs by Western blot analysis. The series is classed as functional.
Series [7] is described as follows: Effect on free coenzyme A level in C57BL6 mouse brain at 500 mg/kg, po administered as single dose measured after 1 hr UPLC quadrupole-time-of-flight mass spectrometry (Rvb =100%). It is filed as functional. In a few lines:
(§1)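 C57BL6 mice, three per time point, received one oral 500 mg/kg dose of isotopically labeled prodrug, and brains were taken at 0, 1, 6 and 24 h. Brains were homogenized in water (3 mL/g), protein was precipitated with MeOH, and dried supernatant was reconstituted in 10 mM ammonium acetate (pH ~5). Analysis was UPLC-QTOF MS in positive ESI, scoring labeled CoA (+6, +4 amu) as a share of free CoA.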

The test system of series [8] is IMR-32. Kind of series: Increase in histone H3 acetylation in human IMR-32 PANK2 knockdown cells at 50 uM for 48 hrs by Western blot analysis. It is filed as functional.
Series [9] is described as follows: Effect on free coenzyme A level in C57BL6 mouse brain at 500 mg/kg, po administered as single dose measured after 6 hr UPLC quadrupole-time-of-flight mass spectrometry (Rvb =100%). It is filed as functional. Put shortly: as §1
Series [10] can be described thus: Effect on free coenzyme A level in C57BL6 mouse brain at 500 mg/kg, po administered as single dose measured after 24 hrs UPLC quadrupole-time-of-flight mass spectrometry (Rvb =100%). It is filed as functional. In a few lines: as §1
A short description of series [11]: Stability of compound in human plasma assessed as half life. It is filed as ADME, cell-free.
Series [12] is described as follows: Increase in free coenzyme A level in C57BL6 mouse brain at 500 mg/kg, po administered as single dose measured after 6 hrs UPLC quadrupole-time-of-flight mass spectrometry (Rvb =0%). It is filed as functional. Put shortly:
as §1

Series [13] is described as follows: Increase in free coenzyme A level in C57BL6 mouse brain at 500 mg/kg, po administered as single dose measured after 1 hr UPLC quadrupole-time-of-flight mass spectrometry (Rvb =0%). It is filed as functional. Put shortly: as §1
The nature of series [14]: Increase in free coenzyme A level in C57BL6 mouse brain at 500 mg/kg, po administered as single dose measured after 24 hrs UPLC quadrupole-time-of-flight mass spectrometry (Rvb =0%). The series is classed as functional. In a few lines: as §1

For `CCc1cc(C(=O)OCO[P@@]2(=O)OCC(C)(C)[C@H](C(=O)NCCC(=O)OC)O2)n(C)n1`, in series [1], the “fold change (FC)” value stood at 14. Moreover, the half-life in series [2] was 18 min; in series [3], not below 58.2 min. The apparent permeability (Papp) in series [4] stood at 118 nm/s.

For the molecule `COC(=O)CCNC(=O)[C@@H]1OP(=O)(OCOC(=O)C(C)(C)C)OCC1(C)C` (mixture of isomers), the “fold change (FC)” value in series [1] amounted to 180. Also, the inhibition entry in the series with IMR-32 [5] was “Active”. Further, the result with IMR-32 [6] and in the series on IMR-32 [8] was Active. For the same molecule, the Activity in [7] was determined as 100%; in [9], 92%; in series [10] it was 85%.

Consider `COC(=O)CCNC(=O)[C@@H]1O[P@](=O)(Oc2ccc(F)cc2)OCC1(C)C`, for which, in [1], the “fold change (FC)” value came to 87. The Papp in series [4] turned out to be 160 nm/s.

Turning to `COC(=O)CCNC(=O)[C@@H]1O[P@@](=O)(OCOC(=O)c2cncs2)OCC1(C)C` (relative stereo), in series [11], the half-life was less than 9.6 min.

Consider `COC(=O)CCNC(=O)[C@@H]1O[P@@](=O)(OCOC(=O)c2cc(C(C)(C)C)n[nH]2)OCC1(C)C`, for which, in series [1], the “fold change (FC)” value stood at 101. Also, the half-life was 30 min in [2] and more than 60 min in series [3]. In addition, in series [4], the apparent permeability coefficient (Papp) was 53 nm/s.

For the molecule `COC(=O)CCNC(=O)[C@@H]1O[P@](=O)(OCOC(=O)c2cncs2)OCC1(C)C` (relative stereo), the half-life in [11] is less than 9.6 min.

Turning to `CO[13C](=O)[13CH2][13CH2][15NH]C(=O)[C@@H]1OP(=O)(OCOC(=O)C(C)(C)C)OCC1(C)C` (stereo partly drawn), the Activity in [12] worked out at 2.7%; in [13], 0%; in series [14] it was 12.9%.

As to `CC(C)(C)OC(=O)CCNC(=O)[C@@H]1OP(=O)(OCOC(=O)C(C)(C)C)OCC1(C)C` (mixture of isomers), the “fold change (FC)” value in series [1] was found to be 2. Also, in [3], the half-life was more than 60 min.

Consider `COC(=O)CCNC(=O)[C@@H]1O[P@@](=O)(OCOC(=O)c2scnc2C)OCC1(C)C`, for which the “fold change (FC)” value in series [1] came out at 40. The half-life in series [2] is 30 min; in series [3], more than 60 min. Also, the Papp in [4] amounted to 51 nm/s.

As for `COC(=O)CCNC(=O)[C@@H]1O[P@](=O)(Oc2ccc(C#N)cc2)OCC1(C)C`, the “fold change (FC)” value in series [1] is 7. For the same molecule, the half-life in series [3] was 27.6 min.

For `CO[13C](=O)[13CH2][13CH2][15NH]C(=O)[C@@H]1OP(=[18O])(OCOC(=O)C(C)(C)C)OCC1(C)C` (stereo partly drawn), the Activity in [12] was found to be 5.3%; in series [13] it was 0%; in series [14], 2.1%.
